Activity and inhibition data for one molecule are collected here from ChEMBL document CHEMBL5357044, “Discovery of a dual-acting inhibitor of interleukin-1β and STATs for the treatment of inflammatory bowel disease” (RSC Med Chem, 2024).

Active and inactive are the calls of the source. The rule behind the calls is not given here.

One assay has as its system Colon. The assay can be described thus: Downregulation of IL-6 level in colon tissue of DSS-induced ulcerative colitis mouse model at 0.2 to 0.6 mg/kg, ip treated every 72 hrs for 9 days by ELISA. It counts as functional, organism-based. The conditions noted are these: dose 0.2-0.6 mg/kg, time 9.0 day. The method in brief:
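Colitis induced with 2.5% DSS in drinking water on days 1–7, plain water days 8–9. Compound given i.p. at 0.2 and 0.6 mg kg−1 in 50% PEG300 on days 2, 5 and 8. Mice killed on day 9; colon tissue cytokines measured by ELISA. Mean ± s.e.m.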
(In an ELISA, binding on a coated surface is turned into a signal by an enzyme label.)

For assay [1], the target named is NLR family CARD domain-containing protein 4 (Mus musculus) (UniProt Q3UP24). Description: Inhibition of NLRC4 inflammasome activation in mouse BMDM cells assessed as reduction in LPS-stimulated IL-1beta level at 50 to 200 nM pretreated for 1 hr followed by FLA-ST Ultrapure treatment for 4 hrs by ELISA. The conditions noted are these: dose 50-200 nM, time 5.0 hrs. It counts as cell-based. The method in brief:
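BMDMs (RPMI 1640, 10% FBS, Glutamax, 20 ng mL−1 M-CSF) primed with 0.5 μg mL−1 LPS for 3 h, then compound for 1 h. Stimulated 4 h with FLA-ST Ultrapure 2.5 μg mL−1 (NLRC4) or poly(dA/dT) 0.25 μg mL−1 (AIM2). IL-1β measured by ELISA.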

For assay [2], the target named is NACHT, LRR and PYD domains-containing protein 3 (Mus musculus) (UniProt Q8R4B8). Description: Inhibition of NLRP3 inflammasome activation in mouse J774.A1 cells assessed as NLRP3 ubiquitination at 100 nM pretreated for 1 hr followed by nigericin treatment for 1 hr. Particulars: time 2.0 hrs.
Chain of NACHT, LRR and PYD domains-containing protein 3 (Mus musculus) (Q8R4B8 whole entry, the tested form may be a part): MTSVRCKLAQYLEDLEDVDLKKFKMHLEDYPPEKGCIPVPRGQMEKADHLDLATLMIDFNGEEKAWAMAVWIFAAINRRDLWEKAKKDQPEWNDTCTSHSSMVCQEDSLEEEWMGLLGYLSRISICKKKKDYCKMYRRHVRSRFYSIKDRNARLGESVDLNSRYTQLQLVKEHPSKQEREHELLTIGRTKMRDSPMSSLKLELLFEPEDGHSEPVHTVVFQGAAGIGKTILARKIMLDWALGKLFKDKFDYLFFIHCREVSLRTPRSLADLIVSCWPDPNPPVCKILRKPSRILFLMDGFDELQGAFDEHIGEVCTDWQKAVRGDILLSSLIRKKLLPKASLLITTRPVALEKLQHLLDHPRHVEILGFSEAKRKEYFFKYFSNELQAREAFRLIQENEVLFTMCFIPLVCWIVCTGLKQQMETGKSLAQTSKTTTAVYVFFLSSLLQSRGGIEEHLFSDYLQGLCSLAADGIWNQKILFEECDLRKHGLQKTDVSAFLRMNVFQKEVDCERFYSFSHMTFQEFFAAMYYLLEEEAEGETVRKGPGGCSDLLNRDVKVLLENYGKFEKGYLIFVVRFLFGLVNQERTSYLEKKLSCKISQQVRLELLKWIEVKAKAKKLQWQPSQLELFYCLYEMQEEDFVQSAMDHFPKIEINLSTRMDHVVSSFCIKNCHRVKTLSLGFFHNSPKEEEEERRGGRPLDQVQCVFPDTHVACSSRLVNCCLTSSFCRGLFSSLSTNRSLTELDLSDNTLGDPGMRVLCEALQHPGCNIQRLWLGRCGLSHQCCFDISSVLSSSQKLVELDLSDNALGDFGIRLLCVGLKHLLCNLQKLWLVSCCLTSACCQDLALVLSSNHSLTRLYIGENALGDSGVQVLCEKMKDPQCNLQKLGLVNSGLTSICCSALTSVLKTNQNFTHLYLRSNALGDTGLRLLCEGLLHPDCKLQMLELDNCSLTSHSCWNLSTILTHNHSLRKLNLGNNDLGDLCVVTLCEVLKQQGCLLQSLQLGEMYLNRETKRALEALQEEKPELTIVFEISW

Chain of NLR family CARD domain-containing protein 4 (Mus musculus) (Q3UP24 whole entry, the tested form may be a part): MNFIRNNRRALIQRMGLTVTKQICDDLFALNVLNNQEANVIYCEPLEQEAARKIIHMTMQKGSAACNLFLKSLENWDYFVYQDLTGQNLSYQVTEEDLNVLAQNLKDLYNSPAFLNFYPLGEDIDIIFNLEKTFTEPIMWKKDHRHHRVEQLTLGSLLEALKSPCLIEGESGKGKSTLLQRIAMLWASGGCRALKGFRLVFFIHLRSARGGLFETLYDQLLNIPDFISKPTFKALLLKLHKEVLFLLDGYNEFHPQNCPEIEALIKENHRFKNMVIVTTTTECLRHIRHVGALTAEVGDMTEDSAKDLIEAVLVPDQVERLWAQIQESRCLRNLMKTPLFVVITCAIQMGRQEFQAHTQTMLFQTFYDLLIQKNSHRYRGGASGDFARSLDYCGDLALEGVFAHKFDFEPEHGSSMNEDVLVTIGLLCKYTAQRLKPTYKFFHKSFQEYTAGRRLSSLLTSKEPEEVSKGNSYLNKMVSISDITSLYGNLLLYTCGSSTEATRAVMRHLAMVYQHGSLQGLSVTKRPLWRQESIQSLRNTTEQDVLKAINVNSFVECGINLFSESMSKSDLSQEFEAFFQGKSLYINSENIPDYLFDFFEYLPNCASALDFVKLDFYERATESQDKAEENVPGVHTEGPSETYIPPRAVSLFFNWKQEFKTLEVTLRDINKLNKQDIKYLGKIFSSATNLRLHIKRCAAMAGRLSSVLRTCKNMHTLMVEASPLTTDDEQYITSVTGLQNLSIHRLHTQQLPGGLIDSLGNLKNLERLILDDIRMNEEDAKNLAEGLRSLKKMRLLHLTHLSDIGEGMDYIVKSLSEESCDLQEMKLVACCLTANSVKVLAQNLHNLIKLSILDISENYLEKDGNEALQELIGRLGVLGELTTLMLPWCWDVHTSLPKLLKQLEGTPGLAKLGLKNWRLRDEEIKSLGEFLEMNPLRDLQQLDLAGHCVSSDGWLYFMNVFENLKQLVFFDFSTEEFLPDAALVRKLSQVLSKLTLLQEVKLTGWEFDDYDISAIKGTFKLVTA

Consider `Cc1cc(/C=C/C(=O)c2ccc(C(=O)N[C@@H](Cc3ccccc3)C(=O)N[C@@H](CC(C)C)B(O)O)cc2)cc(C)c1O`, for which the result in the assay with Colon was inactive. Further, in assay [1], the inhibition result was “inactive”. Moreover, the inhibition result in assay [2] was “Active”.
